# Assays:
# Mus musculus [1] = assay: Antidepressant activity against Swiss-Webster mouse assessed as reduction in duration of immobility at 10 mg/kg, ip after 1 hr by tail suspension behavioral despair test relative to control; type: functional; set-up: scale not given: the % may be the effect or the level left; details: route intraperitoneal
# Outline: (§1)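 Mice dosed ip at 10 mg/kg in 0.5% w/v CMC in water (0.5 mL per 100 g body weight); controls got CMC alone; imipramine 10 mg/kg as reference. One hour later mice were hung by the tail from a shelf edge 80 cm above the floor, taped about 1 cm from the tail tip. Immobility (passive, completely motionless hanging) timed over 6 min; mean ± S.E.M., % deviation from control.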
# Mus musculus [2] = assay: Antidepressant activity against Swiss-Webster mouse at 10 mg/kg, ip after 1 hr by tail suspension behavioral despair test relative to imipramine; type: functional; details: route intraperitoneal; outline: as §1
# [3] = Chemical stability in ferricyanide solution assessed as rate of oxidation by UV spectroscopy; type: physicochemical
# [4] = Chemical stability in 30% hydrogen peroxide assessed as rate of oxidation by UV spectroscopy; type: physicochemical
# [5] = Stability in phosphate buffer at pH 7.4 after 4 days by HPLC; type: physicochemical
# Outline: (§2)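 Dihydropyridine carrier at 2 × 10^-1 mmol in 0.2 M phosphate buffer (pH 7.4 or 5.8) at room temperature (32 °C), followed for 4 days by HPLC for the parent and its oxidation or degradation products. Pseudo-first-order disappearance constant from linear regression of ln peak area against time; t1/2 calculated; n = 4.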
# [6] = Stability in phosphate buffer at pH 5.8 after 4 days by HPLC; type: physicochemical; outline: as §2
# [7] = Stability in mouse plasma assessed as rate of oxidation by HPLC; type: ADME, cell-free
# Outline: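 Heparinized mouse blood spun 4000 rpm for 20 min; plasma diluted to 80% with phosphate buffer (0.11 mol, pH 7.4) and prewarmed at 37 °C. Methanolic dihydro compound added; kept at 37 °C. Aliquots at 1, 2, 4, 8, 16, 32 and 64 min quenched in ice-cold methanol, frozen at −80 °C, centrifuged, filtered and run on HPLC. K_disapp and t1/2 from linear regression of ln peak area vs time; n = 4.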
# [8] = Stability in Swiss-Webster mouse brain homogenate assessed as rate of oxidation by HPLC; type: ADME, tissue-based
# Outline: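 Brains from ten adult male Swiss-Webster mice were washed in ice-cold saline and homogenized in ice-cold isotonic phosphate buffer (0.2 mol, pH 7.4) to give 20% homogenate, then prewarmed 5 min at 37 °C. Methanolic dihydro compound added; held at 37 °C. Samples taken at 1–64 min into ice-cold methanol, frozen at −80 °C, then analysed by HPLC. Pseudo-first-order K and t1/2 from ln peak area vs time; n = 4.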
# Brain = assay: Drug level in Sprague-Dawley rat brain at 20 mg/kg, iv; type: ADME, organism-based; set-up: dose 20 mg/kg, route intravenous; details: in vivo
# Outline: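 Male Sprague-Dawley rats received a freshly prepared DMF solution (25 mg/mL) via the external jugular vein at 20 mg/kg. Animals sacrificed at 10, 20 and 45 min. Whole brain homogenized in water plus 5% DMF in acetonitrile, then centrifuged; blood precipitated in acetonitrile. Supernatants filtered and the quaternary acid quantified by HPLC against recovery spikes of quaternary salt into blank rat brain and blood.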
Structure (SMILES),Activity (Mus musculus [1]) [%],Activity (Mus musculus [2]) [%],half-life [3] [min],half-life [4] [min],half-life [5] [min],half-life [6] [min],half-life [7] [min],half-life [8] [min],Drug uptake (Brain) [µg/g]
CCOC(=O)C(C(=O)O)[n+]1ccc(C(=O)N/N=C/c2ccccc2O)cc1.[Br-] (stereo not given),30.34,78.8,–,–,–,–,–,–,–
CCOC(=O)C(C(=O)O)[n+]1ccc(C(=O)N/N=C/c2ccccc2Cl)cc1.[Br-] (stereo not given),31.42,79.6,–,–,–,–,–,–,–
CCOC(=O)C(C(=O)O)N1C=CCC(C(=O)N/N=C/c2ccc(OC)cc2)=C1 (stereo not given),–,–,2.1,3.35,260,196,21.8,10.1,–
CN1C=CC(C(=O)N/N=C/c2ccccc2Cl)C=C1,–,–,3.3,6.3,–,–,–,–,–
CN(C)c1ccc(/C=N/NC(=O)C2C=CN(C(C(=O)O)C(=O)O)C=C2)cc1,54.95,–,1.14,3.15,248,169,18.9,9.58,29.17
CCOC(=O)C(C(=O)O)N1C=CC(C(=O)N/N=C/c2ccccc2O)C=C1 (stereo not given),36.7,92.8,2.48,4.08,–,–,–,–,–
CCOC(=O)C(C(=O)O)N1C=CC(C(=O)N/N=C/c2ccccc2Cl)C=C1 (stereo not given),40.9,86.7,3.01,5.3,402,252,23.3,10.7,23.23
CN(C)c1ccc(/C=N/NC(=O)c2cc[n+](C(C(=O)O)C(=O)O)cc2)cc1.[Br-],50.75,–,–,–,–,–,–,–,–
CCOC(=O)C(C(=O)O)N1C=CCC(C(=O)N/N=C/c2ccccc2O)=C1 (stereo not given),64.55,–,2.17,3.85,–,–,–,–,–
CCOC(=O)C(C(=O)O)[n+]1cccc(C(=O)N/N=C/c2ccccc2O)c1.[Br-] (stereo not given),39.15,90.2,–,–,–,–,–,–,–
CN(C)CCCN1c2ccccc2CCc2ccccc21 [IMIPRAMINE],45.14,–,–,–,–,–,–,–,–

# Source: ChEMBL document CHEMBL1136857, “1-Malonyl-1,4-dihydropyridine as a novel carrier for specific delivery of drugs to the brain” (Bioorg Med Chem, 2009)
